# Measured values: ChEMBL document CHEMBL2407075, “Sulphonamido-quinoxalines: search for anticancer agent” (Eur J Med Chem, 2013)
# Key:
# Type in all cases: functional
# DU-145 [1] = test: Growth inhibition of human DU145 cells assessed as cell growth at 10^-4 M after 48 hrs by sulforhodamine B assay; details: DU-145, 48 h, read-out: Activity
# Outline: (§1)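 Five-dose NCI-60 run (0.01, 0.1, 1, 10 and 100 µM, as 10-fold dilutions from a DMSO stock made at 400× the top final level). Cells were grown in RPMI 1640 with 5% FBS and 2 mM glutamine and plated for 24 h. They were then exposed for 48 h at 37 °C and 5% CO2. TCA fixation was followed by SRB staining with A515 read-out. Percent growth was taken relative to time-zero and control plates.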
# LOX IMVI [2] = test: Growth inhibition of human LOXIMVI cells assessed as cell growth at 10^-4 M after 48 hrs by sulforhodamine B assay; details: read-out: Activity
# SNB-75 = test: Growth inhibition of human SNB75 cells assessed as cell growth at 10^-4 M after 48 hrs by sulforhodamine B assay; details: SNB-75, 48 h, read-out: Activity
# HOP-62 [3] = test: Growth inhibition of human HOP62 cells assessed as cell growth at 10^-4 M after 48 hrs by sulforhodamine B assay; details: HOP-62, 48 h, read-out: Activity
# Outline: (§2)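 Five-dose screen at NCI. Cells in RPMI 1640 with 5% FBS and 2 mM L-glutamine, seeded at 5000–40,000 cells/well and grown 24 h at 37 °C, 5% CO2 before dosing, with time-zero plates TCA-fixed. Drug diluted from DMSO stock to 0.01, 0.1, 1, 10 and 100 µM final, 48 h. Cells fixed with cold TCA (10% final), stained with 0.4% SRB and read at 515 nm. Percent growth from Tz, control and test absorbances; GI50, TGI and LC50 from dose-response curves.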
# 786-0 = test: Growth inhibition of human 786-0 cells assessed as cell growth at 10^-5 M after 48 hrs by sulforhodamine B assay; details: 786-0, 48 h, read-out: Activity; outline: as §1
# OVCAR-4 = test: Growth inhibition of human OVCAR4 cells assessed as cell growth at 10^-5 M after 48 hrs by sulforhodamine B assay; details: OVCAR-4, 48 h, read-out: Activity
# M14 = test: Growth inhibition of human M14 cells assessed as cell growth at 10^-5 M after 48 hrs by sulforhodamine B assay; details: M14, 48 h, read-out: Activity
# [4] = Growth inhibition of human HCC2998 cells assessed as cell growth at 10^-5 M after 48 hrs by sulforhodamine B assay; details: HCC 2998, 48 h, read-out: Activity; outline: as §2
# NCI-H522 = test: Growth inhibition of human NCI-H522 cells assessed as cell growth at 10^-5 M after 48 hrs by sulforhodamine B assay; details: NCI-H522, 48 h, read-out: Activity
# BT-549 = test: Growth inhibition of human BT549 cells assessed as cell growth at 10^-6 M after 48 hrs by sulforhodamine B assay; details: BT-549, 48 h, read-out: Activity; outline: as §1
# SK-OV-3 = test: Growth inhibition of human SKOV3 cells assessed as cell growth at 10^-6 M after 48 hrs by sulforhodamine B assay; details: SK-OV-3, 48 h, read-out: Activity
# UACC-257 [5] = test: Growth inhibition of human UACC257 cells assessed as cell growth at 10^-6 M after 48 hrs by sulforhodamine B assay; details: UACC-257, 48 h, read-out: Activity
# Malme-3M [6] = test: Growth inhibition of human MALME-3M cells assessed as cell growth at 10^-6 M after 48 hrs by sulforhodamine B assay; details: read-out: Activity
# HOP-62 [7] = test: Growth inhibition of human HOP62 cells assessed as cell growth at 10^-6 M after 48 hrs by sulforhodamine B assay; details: HOP-62, 48 h, read-out: Activity; outline: as §2
# RPMI-8226 = test: Growth inhibition of human RPMI8226 cells assessed as cell growth at 10^-6 M after 48 hrs by sulforhodamine B assay; details: RPMI-8226, 48 h, read-out: Activity
# UACC-62 = test: Growth inhibition of human UACC62 cells assessed as cell growth at 10^-7 M after 48 hrs by sulforhodamine B assay; details: UACC-62, 48 h, read-out: Activity
# MDA-MB-435 = test: Growth inhibition of human MDA-MB-435 cells assessed as cell growth at 10^-7 M after 48 hrs by sulforhodamine B assay; details: MDA-MB-435, 48 h, read-out: Activity
# HT-29 = test: Growth inhibition of human HT-29 cells assessed as cell growth at 10^-7 M after 48 hrs by sulforhodamine B assay; details: HT-29, 48 h, read-out: Activity; outline: as §2
# NCI-H226 = test: Growth inhibition of human NCI-H226 cells assessed as cell growth at 10^-7 M after 48 hrs by sulforhodamine B assay; details: NCI-H226, 48 h, read-out: Activity
# K562 = test: Growth inhibition of human K562 cells assessed as cell growth at 10^-7 M after 48 hrs by sulforhodamine B assay; details: K562, 48 h, read-out: Activity
# UO-31 = test: Growth inhibition of human UO31 cells assessed as cell growth at 10^-8 M after 48 hrs by sulforhodamine B assay; details: UO-31, 48 h, read-out: Activity
# IGROV-1 = test: Growth inhibition of human IGROV1 cells assessed as cell growth at 10^-8 M after 48 hrs by sulforhodamine B assay; details: IGROV-1, 48 h, read-out: Activity
# UACC-257 [8] = test: Growth inhibition of human UACC257 cells assessed as cell growth at 10^-8 M after 48 hrs by sulforhodamine B assay; details: UACC-257, 48 h, read-out: Activity
# Malme-3M [9] = test: Growth inhibition of human MALME-3M cells assessed as cell growth at 10^-8 M after 48 hrs by sulforhodamine B assay; details: read-out: Activity
# LOX IMVI [10] = test: Growth inhibition of human LOXIMVI cells assessed as cell growth at 10^-8 M after 48 hrs by sulforhodamine B assay; details: read-out: Activity
# [11] = Growth inhibition of human HCC2998 cells assessed as cell growth at 10^-8 M after 48 hrs by sulforhodamine B assay; details: HCC 2998, 48 h, read-out: Activity; outline: as §2
# DU-145 [12] = test: Growth inhibition of human DU145 cells after 48 hrs by sulforhodamine B assay; details: DU-145, 48 h; for CC50: read-out: LC50 (the source's name)
# Outline: (§3)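 Adherent cells in RPMI 1640 with 5% FBS and 2 mM L-glutamine were plated at 5000–40,000 cells/well and grown 24 h. Five concentrations (0.01–100 µM, DMSO stock) were added for 48 h at 37 °C. Cells were fixed with cold TCA (10% final) and stained with SRB, read at 515 nm. GI50 came from log concentration–growth curves against time-zero and control plates.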
# TK-10 = test: Growth inhibition of human TK10 cells after 48 hrs by sulforhodamine B assay; details: TK-10, 48 h; for CC50: read-out: LC50 (the source's name); outline: as §3
# SW-620 = test: Growth inhibition of human SW620 cells after 48 hrs by sulforhodamine B assay; details: SW-620, 48 h; for CC50: read-out: LC50 (the source's name); outline: as §3
SMILES,growth at 100 µM (DU-145 [1]) [%],growth at 100 µM (LOX IMVI [2]) [%],growth at 100 µM (SNB-75) [%],growth at 100 µM (HOP-62 [3]) [%],growth at 10 µM (786-0) [%],growth at 10 µM (OVCAR-4) [%],growth at 10 µM (M14) [%],growth at 10 µM [4] [%],growth at 10 µM (NCI-H522) [%],growth at 1 µM (BT-549) [%],growth at 1 µM (SK-OV-3) [%],growth at 1 µM (UACC-257 [5]) [%],growth at 1 µM (Malme-3M [6]) [%],growth at 1 µM (HOP-62 [7]) [%],growth at 1 µM (RPMI-8226) [%],growth at 0.1 µM (UACC-62) [%],growth at 0.1 µM (MDA-MB-435) [%],growth at 0.1 µM (HT-29) [%],growth at 0.1 µM (NCI-H226) [%],growth at 0.1 µM (K562) [%],further results
O=S(=O)(Nc1ccc(Cl)cc1)c1ccc2nc(-c3ccccc3)c(-c3ccccc3)nc2c1,65,66,46,44,-45,12,-27,2,-34,78,105,84,103,105,68,87,92,100,99,98,growth at 0.01 µM (UO-31): 87%; growth at 0.01 µM (IGROV-1): 102%; growth at 0.01 µM (UACC-257 [8]): 94%; growth at 0.01 µM (Malme-3M [9]): 106%; growth at 0.01 µM (LOX IMVI [10]): 99%; growth at 0.01 µM [11]: 99%; TGI (DU-145 [12]): > 100 µM; CC50 (DU-145 [12]): > 100 µM; TGI (TK-10): > 100 µM; CC50 (TK-10): > 100 µM; TGI (SW-620): > 100 µM; CC50 (SW-620): > 100 µM
O=S(=O)(Nc1ccccn1)c1ccc2nc(-c3ccccc3)c(-c3ccccc3)nc2c1,59,57,20,39,-30,10,-42,-14,-42,71,98,81,115,115,55,92,102,97,95,99,growth at 0.01 µM (UO-31): 88%; growth at 0.01 µM (IGROV-1): 103%; growth at 0.01 µM (UACC-257 [8]): 96%; growth at 0.01 µM (Malme-3M [9]): 97%; growth at 0.01 µM (LOX IMVI [10]): 97%; growth at 0.01 µM [11]: 99%; TGI (DU-145 [12]): > 100 µM; CC50 (DU-145 [12]): > 100 µM; TGI (TK-10): > 100 µM; CC50 (TK-10): > 100 µM; TGI (SW-620): > 100 µM; CC50 (SW-620): > 100 µM
